Source: article PMC9978883 (Molecular Cancer Therapeutics, 2023)

Key:
VCaP = experiment: Cell proliferation; format: cell-based, human; settings: for IC50: Homo sapiens, VCaP, 72 h, read-out: Growth inhibitory IC50, VCaP
LNCaP = experiment: Cell proliferation; format: cell-based; settings: Homo sapiens, 72 h, read-out: Growth inhibitory IC50, LNCaP
WPMY = experiment: Cell proliferation; format: cell-based; settings: Homo sapiens, 72 h, read-out: Growth inhibitory IC50, WPMY
PC3 = experiment: Cell proliferation; format: cell-based; settings: Homo sapiens, PC-3, 72 h, read-out: Growth inhibitory IC50, PC3
DU145 = experiment: Cell proliferation; format: cell-based; settings: Homo sapiens, DU-145, 72 h, read-out: Growth inhibitory IC50, DU145
ERG = target: T1, ERG (Homo sapiens, UniProt P11308); experiment: Surface plasmon resonance, ERG; format: binding; settings: SPR
T1 sequence (P11308 1-479): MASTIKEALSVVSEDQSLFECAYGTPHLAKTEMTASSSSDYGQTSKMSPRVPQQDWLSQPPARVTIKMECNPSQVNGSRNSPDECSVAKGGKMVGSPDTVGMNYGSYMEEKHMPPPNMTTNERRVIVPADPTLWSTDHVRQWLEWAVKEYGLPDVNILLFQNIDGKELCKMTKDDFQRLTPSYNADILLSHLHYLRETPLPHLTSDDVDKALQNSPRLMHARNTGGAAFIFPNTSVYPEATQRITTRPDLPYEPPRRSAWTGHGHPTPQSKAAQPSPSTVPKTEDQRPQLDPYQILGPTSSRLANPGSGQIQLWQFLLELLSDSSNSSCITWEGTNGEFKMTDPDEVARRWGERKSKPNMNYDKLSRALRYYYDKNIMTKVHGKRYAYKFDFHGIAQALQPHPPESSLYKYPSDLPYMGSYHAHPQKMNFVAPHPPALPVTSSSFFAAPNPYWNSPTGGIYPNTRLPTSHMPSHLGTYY

cleaved PARP1 = experiment: Western blotting for cleaved PARP1 in VCaP cells; format: cell-based, human
DU145 vector = experiment: Cell proliferation on DU145 vector control cells; format: cell-based; settings: Homo sapiens, DU-145, read-out: IC50, DU145 vector
AIF mRNA = experiment: RT-qPCR for AIF mRNA on VCaP cells; format: cell-based, human; settings: 2 or 5 μmol/L, 12 or 24 hours
VCaP xenograft tumors = experiment: VCaP xenograft in male SCID mice; format: in vivo
Procedure, shortened: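 Male SCID mice were implanted subcutaneously on the left abdomen with 4 × 10^6 VCaP cells. At about 100 mm3, mice were randomised, six per group. Dosing was 75 mg/kg i.p. once daily or 37.5 mg/kg by gavage twice daily; controls got solvent i.p. Plasma ALT and AST were measured by kit every 7 days. Endpoint was tumour volume >2 cm3. Data are mean ± SD, Dunnett test versus control.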

AIF = AIF Western blot in VCaP cells; format: cell-based, human
ALDH1 = target: T2, ALDH1 (Homo sapiens, UniProt P00352); experiment: Surface plasmon resonance, ALDH1; format: binding
T2 sequence (P00352 1-501): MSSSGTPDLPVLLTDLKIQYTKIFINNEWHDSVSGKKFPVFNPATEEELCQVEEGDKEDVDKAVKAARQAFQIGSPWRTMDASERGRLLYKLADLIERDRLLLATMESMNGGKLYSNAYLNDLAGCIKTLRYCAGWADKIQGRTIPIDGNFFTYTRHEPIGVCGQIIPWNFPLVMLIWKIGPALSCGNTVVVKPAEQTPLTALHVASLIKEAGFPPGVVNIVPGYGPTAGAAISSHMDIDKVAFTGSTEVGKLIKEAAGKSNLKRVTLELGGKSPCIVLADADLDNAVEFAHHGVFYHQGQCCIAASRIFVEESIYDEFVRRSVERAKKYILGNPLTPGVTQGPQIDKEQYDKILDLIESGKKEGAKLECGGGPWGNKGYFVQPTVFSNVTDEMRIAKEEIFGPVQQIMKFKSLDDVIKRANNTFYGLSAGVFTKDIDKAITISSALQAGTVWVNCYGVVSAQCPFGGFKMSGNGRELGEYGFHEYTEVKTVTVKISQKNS

γ-H2A.X = γ-H2A.X Western blotting in VCaP cells; format: cell-based, human
[1] = target: T3, interaction between ERG and PARP1 (Homo sapiens, UniProt P11308); format: cell-based; settings: 0.5 or 1 μmol/L, 2 hours, DU145-ERG
T3 sequence (P11308 1-479): T1 sequence (P11308 1-479)

STAT3 = STAT3 (Homo sapiens, UniProt P40763); experiment: Surface plasmon resonance, STAT3; format: binding
STAT3, sequence (P40763 whole entry): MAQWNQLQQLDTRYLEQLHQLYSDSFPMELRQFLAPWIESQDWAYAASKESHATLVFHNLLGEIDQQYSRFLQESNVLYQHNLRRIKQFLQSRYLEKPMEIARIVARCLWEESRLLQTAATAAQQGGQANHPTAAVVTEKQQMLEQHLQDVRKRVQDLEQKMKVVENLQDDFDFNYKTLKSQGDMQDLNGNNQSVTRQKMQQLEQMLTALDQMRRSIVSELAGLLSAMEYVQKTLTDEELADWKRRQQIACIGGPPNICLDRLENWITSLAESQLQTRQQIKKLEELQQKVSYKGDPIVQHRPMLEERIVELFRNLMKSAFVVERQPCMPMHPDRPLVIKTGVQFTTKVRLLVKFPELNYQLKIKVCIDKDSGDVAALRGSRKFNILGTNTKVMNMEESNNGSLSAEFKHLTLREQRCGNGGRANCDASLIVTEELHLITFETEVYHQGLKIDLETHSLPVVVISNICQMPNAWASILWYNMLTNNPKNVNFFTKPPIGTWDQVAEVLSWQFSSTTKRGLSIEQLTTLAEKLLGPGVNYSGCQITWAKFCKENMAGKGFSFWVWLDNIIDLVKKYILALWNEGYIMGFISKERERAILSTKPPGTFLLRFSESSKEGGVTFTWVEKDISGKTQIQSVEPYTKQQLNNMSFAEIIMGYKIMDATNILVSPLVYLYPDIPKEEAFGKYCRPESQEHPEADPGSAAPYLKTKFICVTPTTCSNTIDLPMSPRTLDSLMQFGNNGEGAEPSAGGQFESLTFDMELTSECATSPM

VCaP cells [2] = experiment: Cell-cycle determination by flow cytometry; format: cell-based, human; settings: 5, 10, or 20 μmol/L, 24 hours
VCaP cells [3] = experiment: Cell necrosis and apoptosis, PI/Hoechst 33342 flow cytometry; format: cell-based, human
[4] = NFZ-treated groups, every 7 days

| IC50 (VCaP) | IC50 (LNCaP) | IC50 (PC3) | IC50 (DU145) | Compound | IC50 (WPMY) | other results |
| --- | --- | --- | --- | --- | --- | --- |
| > 30 µM | 33 ± 3.11 µM | 27 ± 2 µM | 22.6 ± 2.93 µM | CCN(CC)C(=S)SSC(=S)N(CC)CC [Disulfiram] | 23.3 ± 0.49 µM | – |
| > 30 µM | > 30 µM | > 30 µM | > 30 µM | CC1CS(=O)(=O)CCN1/N=C/c1ccc([N+](=O)[O-])o1 (stereo not shown) [Nifurtimox] | > 30 µM | – |
| 13.9 ± 1.12 µM | > 30 µM | 3.87 ± 0.35 µM | 27.7 ± 1.11 µM | CSCC1CN(/N=C/c2ccc([N+](=O)[O-])o2)C(=O)O1 (stereo not shown) [Nifuratel] | 26.6 ± 0.13 µM | – |

Second part, the compound before the results:

| Compound | IC50 (VCaP) | IC50 (LNCaP) | IC50 (PC3) | IC50 (DU145) | IC50 (WPMY) | other results |
| --- | --- | --- | --- | --- | --- | --- |
| CC(=O)c1cc2c(o1)C(=O)c1ccccc1C2=O [Napabucasin] | 0.23 ± 0.05 µM | 0.23 ± 0.08 µM | 0.29 ± 0.07 µM | 0.16 ± 0.05 µM | 0.25 ± 0.01 µM | – |
| O=C(N/N=C/c1ccc([N+](=O)[O-])o1)c1ccc(O)cc1 [NFZ, Nifuroxazide] | 2.65 ± 0.08 µM | 13.4 ± 2.66 µM | 3.62 ± 0.51 µM | 5.12 ± 0.63 µM | 4.53 ± 0.12 µM | Binding pattern with ERG (ERG): fast binding and fast dissociation; PARP1 cleavage (cleaved PARP1; 2 or 5 μmol/L, VCaP): increased PARP1 cleavage; IC50 (DU145 vector): 7.68 ± 0.211 µM; Reduction of NFZ inhibition on DU145-ERG by addition of olaparib (DU145-ERG; 10 μmol/L OLP): at least 10 fold; Difference in IC50 between DU145-ERG and DU145 vector (DU145-ERG; p < 0.0001): at least sevenfold; AIF mRNA expression (AIF mRNA): increased the expression of AIF; Plasma ALT (VCaP xenograft tumors; [4]): fluctuated within a normal range; Plasma AST (VCaP xenograft tumors; [4]): fluctuated within a normal range; Weight loss of mice (VCaP xenograft tumors; NFZ-treated versus vehicle): significantly less than that of mice treated with vehicle; Toxicity by observation (VCaP xenograft tumors; gavage or i.p.): did not show obvious toxicity; AIF protein (AIF; 2 or 5 μmol/L, within 30 minutes, VCaP): rapidly released AIF; Kd (ALDH1): 22.2 µM; Binding pattern with ALDH1 (ALDH1; SPR): fast binding/fast dissociation; γ-H2A.X expression (γ-H2A.X; 2 or 5 μmol/L, different times, VCaP): increased; Amount of PARP1 bound to ERG [1]: reduced the amount of PARP1 bound to ERG; Kd (STAT3): 22.8 µM; Binding pattern with STAT3 (STAT3; SPR): fast binding/fast dissociation; Proportion of cells in the G1–G0 phase (VCaP cells [2]): increased with the increasing NFZ concentrations; Dead cells along the PI axis (Q1 and Q2) (VCaP cells [3]; 5, 10, or 20 μmol/L, VCaP): significantly higher than that in the DMSO group |
| O=C(c1cc(Cc2n[nH]c(=O)c3ccccc23)ccc1F)N1CCN(C(=O)C2CC2)CC1 [Olaparib, olaparib] | – | – | – | – | – | Effect of olaparib on NFZ-mediated growth inhibition (VCaP; 5 μmol/L NFZ with 20 μmol/L olaparib): completely abrogated the inhibitory effects of NFZ; Effect of olaparib on NFZ-mediated growth inhibition (VCaP; 5 μmol/L NFZ with 0.5, 1.0, or 20 μmol/L OLP): blocked NFZ-mediated growth inhibition; Effect of olaparib on NFZ-induced PARP1 cleavage (cleaved PARP1; 10 μmol/L OLP with NFZ): not altered; Effect of olaparib on NFZ-induced AIF release (AIF; 10 μmol/L olaparib with NFZ): reduced; Effect of olaparib on NFZ-induced γ-H2A.X (γ-H2A.X; 10 μmol/L OLP with NFZ): counteracted this effect of NFZ; Effect of olaparib on NFZ-induced necrotic cells (Q1 and Q2) (VCaP cells [3]; olaparib and NFZ combination group versus NFZ): reduced the number of necrotic cells |
| O=C(N/N=C/c1ccc([N+](=O)[O-])o1)c1cc([N+](=O)[O-])cc([N+](=O)[O-])c1O [Nifursol] | > 30 µM | > 30 µM | > 30 µM | > 30 µM | > 30 µM | – |
